Test results: PubChem BioAssay AID624467 (The Scripps Research Institute Molecular Screening Center, 2012)
The campaign covered roughly 360,000 compounds. About 3,600 (1%) were called active.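 How the source made its calls: active means activation above the mean activation of all test compounds in the run plus 3 SD (cut at about 38% in these data); inactive means the rest.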 This excerpt belongs to a sample that is enriched for actives.

The compounds below were run against Trace amine-associated receptor 1 (Homo sapiens) (UniProt Q96RJ0) (assay: human TAAR1 agonists, primary screen, Fluo-8 calcium fluorescence, CHO RD-HGA16 cells (AID 624467)). Settings: CHO RD-HGA16 TAAR1, Fluo-8 calcium fluorescence; at 3 µM; hits give high values; vehicle wells 0%, saturating PEA agonist 100%.
Outline: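 test system = CHO RD-HGA16 cells carrying human TAAR1 plus Gα16 | schedule = 17-24 h seeding, 75 min 37 °C dye, 30 min RT | compound dosing = 3 µM single concentration | control set = DMSO and PEA EC100 | replicates = n 1 | signal = Fluo-8 fluorescence, 5 s baseline then 140 s kinetic read | measure = percent activation vs PEA EC100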

Chain of Trace amine-associated receptor 1 (Homo sapiens) (Q96RJ0 whole entry, looked up): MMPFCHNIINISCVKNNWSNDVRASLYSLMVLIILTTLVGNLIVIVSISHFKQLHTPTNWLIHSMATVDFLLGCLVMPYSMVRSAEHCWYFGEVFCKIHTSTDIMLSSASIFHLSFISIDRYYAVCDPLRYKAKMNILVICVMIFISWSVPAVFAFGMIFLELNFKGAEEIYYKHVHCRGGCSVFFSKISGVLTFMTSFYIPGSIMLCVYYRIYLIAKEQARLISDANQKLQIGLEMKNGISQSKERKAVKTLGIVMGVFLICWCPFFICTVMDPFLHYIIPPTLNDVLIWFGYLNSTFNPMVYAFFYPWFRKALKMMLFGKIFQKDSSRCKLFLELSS

activation, active:
CCCCCCCCCCOC(=O)Cn1c(COc2ccc(C)cc2)[n+](C)c2ccccc21 74.1%
S=C(NCCCc1cnc[nH]1)NCCCN(Cc1ccc(Cl)c(Cl)c1)c1ccc(Br)cn1 44.3%
Fc1ccc(NC(=S)N2CCc3[nH]c4ccccc4c3C2)cc1 51.5%
Cc1ccc(NC(=O)Cn2sc3ccccc3c2=O)cc1 37.5%
CN(c1cccc(NC(=O)Nc2ccc(Cl)cc2)c1)S(C)(=O)=O 46.9%
CC(C)(C)n1ncc2c(=O)n(Cc3c(Cl)cccc3Br)cnc21 38.2%
Cc1ccc(Sc2cc(N3CCOCC3)nc(-c3ccccc3)n2)cc1 48.2%
CC1(c2ccc(Cl)cc2)NC(=O)N(CC(=O)c2ccc3c(c2)OCO3)C1=O (stereo unspecified) 48.4%
CCCn1c(O)c(CN2CCCC(C)C2)c(C)c(C#N)c1=O (stereo unspecified) 96.4%
Cc1ccccc1-c1nc(CS(=O)(=O)CC(=O)N2CCc3ccccc3C2)c(C)o1 45.5%
COc1ccc(NS(=O)(=O)c2ccc(NC(=S)NC(=O)CC(C)C)cc2)cc1 42.2%
O=c1cnnc(Nc2ccccc2)[nH]1 53%
CN(C)CCCN(C(=O)c1ccc(S(=O)(=O)N2CCCc3ccccc32)cc1)c1nc2ccc(F)cc2s1 58.5%
Cc1cccc(CN2CCC(CNC(=O)Nc3ccc(F)c(Cl)c3)CC2)c1 39.9%
Cc1ccc(NC(=O)CN2C(=O)NC(C)(c3ccc(Cl)cc3)C2=O)c(Br)c1 (stereo unspecified) 42.4%
COCCCn1c(Cc2csc(Nc3cccc(Cl)c3)n2)nnc1SCC(=O)OC1CCCCC1 52.8%
NC(c1csc(NC(=O)Nc2cccc(C(F)(F)F)c2)n1)C1CCCCC1 (stereo unspecified) 39%

activation, inactive:
CC(=O)Nc1ccc(SC[C@H](Cc2ccccc2)N2CC[C@@H](C)CCC2=O)cc1 9.24%
CC(C)Oc1ccc(/C=N/NC(=O)c2nnn(-c3nonc3N)c2CN(C)C2CCCCC2)cc1 19.2%
O=c1[nH]c(-c2ccccc2)cn1C1CCN(Cc2ccc(-c3nc4ccc(F)cc4nc3-c3ccccc3)cc2)CC1 2.82%
C[C@H]1[C@H](c2ccccc2)Oc2cc(Br)ccc2S(=O)(=O)N1Cc1cccc(F)c1 2.18%
CC(C)c1ccc(S(=O)(=O)NC2CCCC2)cc1 1.12%
CCCCN1C(=O)C(C)=C(C)C1OCCc1ccc(OC)c(OC)c1 (stereo unspecified) 2.56%
COc1ccc(Cn2c(-c3ccc(Cl)cc3)c[n+]3ccccc23)cc1 12.9%
COc1ccc(C(=O)N2CCCCC2c2cc(C(=O)Nc3ccccc3)no2)cc1 (stereo unspecified) -0.19%
Cc1ccc(CNC(=O)Nc2nnc([C@H]3C[C@H](O)[C@@H](CO)O3)s2)cc1 0.94%
CCC(c1nnnn1Cc1ccco1)N(Cc1cc2cc(OC)ccc2[nH]c1=O)C1CCCCC1 (stereo unspecified) 1.97%
CCN(C(=O)c1ccc(Br)cc1)c1ccccc1 0.89%
CCC(C)NC(=O)c1ccc(NC(=O)CC2SC(N3CCCCC3)=NC2=O)cc1 (stereo unspecified) 1.77%
C=CC1=CCN(S(=O)(=O)C(C)(C)C)[C@@H]1CCO 3.56%
O=c1cnnc(Nc2ccccc2F)[nH]1 19.6%
COC(=O)[C@]12C[C@H](CC(=O)NCc3ccc(C)o3)C(=O)N(CCC3=CCCCC3)C1=C[C@H](C(C)(C)C)O[C@@H]2C -2.27%
O=C(NCC(c1ccco1)N1CCc2ccccc2C1)c1ccccc1Cl (stereo unspecified) 12.4%
C[C@H]1CN([C@@H](C)CO)S(=O)(=O)c2ccc(Br)cc2O[C@H]1CN(C)C(=O)c1cnccn1 1.33%
COC(=O)C1=C(C(=O)OC)C2C=C(C(C)C)C1C(=O)C2(C)O (stereo unspecified) 1.68%
O=C(COC(=O)c1ncc(Cl)c(Cl)c1Cl)NNC(=O)c1ccccc1 4.83%
COc1cccc(-c2cc(CNC(=O)[C@@H](Cc3ccccc3)NC(=O)[C@H]3O[C@@H](n4cnc(C(N)=O)n4)[C@H](O)[C@@H]3O)no2)c1 2.47%
COc1cccc(CN(C)C(=O)CC[C@H]2O[C@@H](n3cnc4c(NC(=O)c5ccccc5)ncnc43)[C@H](O)[C@@H]2O)c1 0.18%
CC(=O)NC1=NN(C(C)=O)C(C)(c2ccc(Cl)s2)S1 (stereo unspecified) 5.71%
CC(=O)c1ccc(N2CCN(C(=O)c3ccc(Cl)c(S(=O)(=O)NC4CC4)c3)CC2)c(F)c1 5.24%
CC(C)(C)OC(=O)N1CCN(C(=O)c2[nH]c(C(F)(F)F)nc2-c2ccccc2)CC1 1.1%
Cc1ccc(C2(C)NC(=O)N(CC(=O)Nc3ccccc3C(=O)N3CCCCC3)C2=O)cc1 (stereo unspecified) 9.97%
COc1ccc(S(=O)(=O)Nc2ccc3c(c2)C(=O)N([C@H](C)CO)C[C@H](C)[C@@H](CN(C)C)OCCCC[C@H](C)O3)cc1 1.27%
OC(c1ccccc1)(c1ccccc1)C1CCN(CCCOc2ccccc2)CC1 23.6%
COc1ccc2c(c1)CCc1c(C(=O)N3CCc4ccccc4C3)noc1-2 13.8%
O=C(OCCOc1ccccc1F)c1cc(S(=O)(=O)N2CCOCC2)ccc1F 3.93%
C[C@@H]1CN([C@H](C)CO)C(=O)CCCn2cc(nn2)CO[C@H]1CN(C)C(=O)Nc1ccc(N2CCCCC2)cc1 0.76%
Nc1c(C(=O)Nc2ccc3c(c2)OCCO3)nnn1Cc1ccccc1 0.57%
Cc1cc(C)c(S(=O)(=O)N2CCC(C(=O)OCc3c(C)noc3C)CC2)c(C)c1 5.51%
CCCOc1ccc(F)cc1-c1cc(C(=O)NCc2ccc(F)cc2)[nH]n1 3.61%
CCc1c(-c2ccc(F)cc2)ncn1Cc1cccc(-c2ccccc2)c1 0.6%
O=C(NC1CC1)C1=C[C@H](c2c[nH]c3ccccc23)C[C@H](OCc2ccc(CO)cc2)O1 5.4%
CCOC(=O)CNC(=O)N(C)[C@H]1C[C@H]2c3[nH]c4c(-c5ccc6c(c5)OCO6)cccc4c3CCN2C(=O)[C@H]1[C@H](C)O 11.6%
O=S(=O)(c1cccs1)N1CCCc2nc(-c3ccc(Br)cc3)ccc21 1.37%
Nc1[nH]c(C(=O)c2ccccc2)c(-c2ccc(Cl)cc2Cl)c1C(=O)c1ccccc1 1.29%
NC(=O)C1CCN(C(=O)c2cn(-c3ccccc3)nc2-c2cccnc2)CC1 1.55%
Cc1[nH]c2ccccc2c1CC(=O)Nc1ccc(Nc2cccnc2)c(-c2cccc(Cl)c2)c1 1.11%
CC(C)(C)CC(=O)Nc1nnc(SCC(=O)NCc2cccs2)s1 1.84%
CCCCCCCCN1C(=O)[C@@H](CC(=O)NCc2ccccc2)C[C@@]2(C(=O)OC)C1=C[C@H](C(C)(C)C)O[C@@H]2C -0.96%
O=C(OCCN=C1NS(=O)(=O)c2ccccc21)c1cccc([N+](=O)[O-])c1 0.99%
CCCOc1ccc(N2C(=O)CC(N(CCc3ccc(S(N)(=O)=O)cc3)C(C)=O)C2=O)cc1 (stereo unspecified) 1.5%
O=C(Nc1n[nH]c(C(F)(F)F)n1)c1cccs1 -0.13%
CC(C)[C@H](NC(=O)N1CCn2c1nc1ccccc12)C(=O)NCc1ccc2c(c1)OCO2 3.58%
CCCN1C(=O)C(Cc2nc3ccccc3c(=O)n2-c2ccccc2)c2cc(C)ccc21 (stereo unspecified) 13.8%
COc1ccccc1CCNS(=O)(=O)c1cn(C)nc1C 4.37%
Cc1ccc(NC(=O)CC2C(=O)N(Cc3ccccc3)C(=S)N2NC(=O)c2cccc(F)c2)c(C)c1 (stereo unspecified) 9.32%
COCCNC(=O)c1cc2c(Br)ccc(Br)c2nc1N 0.74%
C[C@@H]1ON(C)[C@H]2C[C@H]3c4cc(N5CCOCC5)ccc4CCN3C[C@@H]12 2%
COC(=O)c1c(-c2ccc(OC)cc2)c2c(c3c4cc(OC)ccc4n(S(=O)(=O)c4ccc(F)cc4)c13)C(=O)N(C)C2 -0.58%
COc1ccc2nc3n(c(=O)c2c1)-c1ccc(Cl)cc1C(=O)NC3Cc1ccccc1 (stereo unspecified) 4.87%
COc1ccccc1N1CC(C(=O)Nc2ccc(S(=O)(=O)N3CCOCC3)cc2)CC1=O (stereo unspecified) 1.9%
CC(C)[C@H]1COCCS(=O)(=O)N1Cc1ccccc1-c1cccc2c1sc1ccccc12 1.46%
C[C@@H](CN1C2=NC[C@@H](Cc3ccccc3)N2C[C@H]1Cc1ccc(O)cc1)NC(=O)CCC1CCCCC1 -0.01%
Cn1c(=O)c(=O)n(C)c2cc(S(=O)(=O)NCCN3CCN(c4ccccc4F)CC3)ccc21 -1.59%
CC(C)(C)c1ccc(S(=O)(=O)NCC2CCN(C(=O)C(=O)c3cc4ccccc4o3)CC2)cc1 -0.02%
COc1ccccc1CCn1cnc(-c2ccccc2)c1C(C)C 8.43%
C[C@H](O)[C@@H]1CN2CCc3ccc(-c4ccc5c(c4)OCO5)cc3[C@@H]2C[C@@H]1N(C)C(=O)C1CCCCC1 -1.03%
CCOC(=O)C1=C(CC)Nc2ccccc2N=C1NC(=O)c1cccc(S(=O)(=O)N2CCCC2)c1 7.96%
COCc1[nH]nc2c1C(c1ccccc1)N(c1ccccc1)C2=O (stereo unspecified) 0.37%
CN1CCCCC(NC(=O)C(C)(C)C)C1=O (stereo unspecified) 3.02%
CCc1nc2ccc(C(=O)N3CCN(c4cccc(Cl)c4)CC3)cc2nc1CC 1.12%
COc1ccccc1-c1ccc([C@@H]2C[C@H]3[C@H](CON3C)CN2S(=O)(=O)c2cc(Cl)cc(Cl)c2)cc1 0.17%
NC(Cc1ccc(F)cc1)c1csc(Nc2nncc3ccccc23)n1 (stereo unspecified) 35.4%
NC(=O)c1ncn([C@@H]2O[C@H](C(=O)O)[C@@H](O)[C@H]2O)n1 1.97%
C=CCOc1ccccc1/C=N/NC(=O)Cc1ccccc1 3.06%
O=C(C(=O)N1CCC(CNC(=O)c2cccnc2Cl)CC1)c1cccs1 1.11%
